Source: ChEMBL document CHEMBL3596181, “Optimization of the anti-cancer activity of phosphatidylinositol-3 kinase pathway inhibitor PITENIN-1: switching a thiourea with 1,2,3-triazole” (Medchemcomm, 2014)
Activity calls are given as the source filed them. The calls are words filed in the database; no cut-off is given here.

Assays:
A2780 [1] = experiment: Cytotoxicity against human A2780 cells by ESI; type: functional, cell-based
A2780 [2] = experiment: Cytotoxicity against human A2780 cells by […]; type: functional, cell-based
Method in brief: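 Cells were exposed to inhibitors together with 1 μg/mL TRAIL for 24 hr. Viability was read by CellTiter-Glo assay.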

[3] = molecular target: RAC-alpha serine/threonine-protein kinase (Homo sapiens) (UniProt P31749); experiment: Inhibition of Akt PH domain (unknown origin) binding to PI(3,4)P2 at 100 uM by lipid overlay assay
RAC-alpha serine/threonine-protein kinase (Homo sapiens), sequence (P31749 whole entry, the tested form may be a part): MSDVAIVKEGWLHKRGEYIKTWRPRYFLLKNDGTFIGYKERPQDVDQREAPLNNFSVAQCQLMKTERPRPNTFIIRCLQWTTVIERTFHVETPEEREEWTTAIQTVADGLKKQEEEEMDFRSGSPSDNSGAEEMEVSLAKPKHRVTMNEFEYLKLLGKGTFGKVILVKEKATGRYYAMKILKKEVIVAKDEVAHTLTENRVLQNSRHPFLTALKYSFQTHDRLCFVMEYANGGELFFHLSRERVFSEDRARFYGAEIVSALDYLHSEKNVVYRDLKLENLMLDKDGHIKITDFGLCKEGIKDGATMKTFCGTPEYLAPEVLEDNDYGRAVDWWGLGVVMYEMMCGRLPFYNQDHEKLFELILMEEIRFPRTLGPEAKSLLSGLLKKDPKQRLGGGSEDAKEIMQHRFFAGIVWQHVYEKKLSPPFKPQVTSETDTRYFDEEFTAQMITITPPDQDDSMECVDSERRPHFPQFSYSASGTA
Method in brief: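 Lipid overlay: AktPH domain binding to PI(3,4)P2 spotted on a […] membrane.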

[4] = Inhibition of Akt in human U87MG cells assessed as inhibition of TORC1/p70S6K/S6 pathway at 0.3 to 50 uM after 7 hrs by Western blotting analysis; type: cell-based; settings: U-87MG ATCC
Method in brief: (§1)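 U87MG or A2780 cells were exposed to inhibitors for 7 hr. Lysates were Western blotted with phospho-S6 and total S6 antibodies.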

[5] = Inhibition of Akt in human A2780 cells assessed as inhibition of TORC1/p70S6K/S6 pathway at 0.3 to 50 uM after 7 hrs by Western blotting analysis; type: cell-based; method in brief: as §1
U-87 MG = experiment: Cytotoxicity against human U87MG cells at 6.25 to 50 uM after 24 hrs by CellTitre-Glo assay; type: functional, cell-based; settings: U-87MG ATCC
Method in brief: (§2)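 Cells were treated with inhibitors alone for 24 hr. Viability was read by CellTiter-Glo luminescence.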

A2780 [6] = experiment: Cytotoxicity against human A2780 cells at 6.25 to 50 uM after 24 hrs by CellTitre-Glo assay; type: functional, cell-based; method in brief: as §2
T47D = experiment: Cytotoxicity against human T47D cells at 6.25 to 50 uM after 24 hrs by CellTitre-Glo assay; type: functional, cell-based; method in brief: as §2
A2780 [7] = experiment: Antimigratory activity against human A2780 cells at 0.75 to 1.5 uM by wound healing assay; type: functional, cell-based
Method in brief: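 Wound healing: A2780 monolayers were treated with inhibitors and then scratch-wounded. The cell-free area was photographed at set time points, and the open wound area was quantified.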

[8] = Half life in mouse liver microsomes; type: ADME
Method in brief: (§3)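 Stability in mouse liver microsomes in vitro. Half-life (min) and intrinsic clearance (μL·min⁻¹·mg⁻¹) were determined.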

[9] = Clearance in mouse liver microsomes; type: ADME; settings: read-out: CLH; method in brief: as §3
[10] = Half life in mouse at 1 mg/kg, iv; type: ADME, organism-based; settings: in vivo
[11] = Clearance in mouse at 1 mg/kg, iv; type: ADME, organism-based; settings: in vivo
[12] = Bioavailability in ip dosed mouse; type: ADME, organism-based; settings: in vivo
Method in brief: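 Bioavailability was calculated from intraperitoneal administration relative to an intravenous 1 mg/kg dose in mouse.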

| Compound | EC50 (A2780 [1]) | EC50 (A2780 [2]) [µmol] | also measured |
| --- | --- | --- | --- |
| COc1ccc(Cl)cc1-n1cc(C(=O)c2ccccc2)nn1 | > 100 µmol | > 100 |  |
| O=C(c1ccccc1)c1cn(-c2ccc(Cl)cc2O)nn1 | 48.9 µmol | 42.3 |  |
| Cc1ccc(O)c(-n2cc(C(=O)c3ccc4ccccc4c3)nn2)c1 | > 100 µmol | > 100 |  |
| Cc1cccc(O)c1-n1cc(C(=O)c2ccc(C(C)C)cc2)nn1 | > 100 µmol | > 100 |  |
| Cc1cc(C)cc(C(=O)c2cn(-c3ccc(Cl)cc3O)nn2)c1 | > 100 µmol | 64.4 |  |
| O=C(c1ccc2ccccc2c1)c1cn(-c2cc(Cl)ccc2O)nn1 | > 100 µmol | > 100 |  |
| O=C(NC(=S)Nc1cc([N+](=O)[O-])cc(Cl)c1O)c1ccccc1 |  |  | inhibition [3]: Active |
| O=C(NCc1cn(-c2cc(Cl)ccc2O)nn1)c1cc(C(F)(F)F)cc(C(F)(F)F)c1 | 16.2 µmol | 14 |  |
| O=C(c1ccccc1)c1cn(-c2cc(Cl)ccc2O)nn1 | 104 µM | 51.6 |  |
| Cc1cccc(O)c1-n1cc(C(=O)c2ccc3ccccc3c2)nn1 | 85.2 µmol | 74.9 |  |
| Cc1ccc(O)c(-n2cc(C(=O)c3ccccc3)nn2)c1 | > 100 µmol | > 100 |  |
| Cc1cc(C)cc(C(=O)c2cn(-c3cc(Cl)ccc3O)nn2)c1 | 57.8 µmol | 30.6 |  |
| Cc1cc(C)cc(C(=O)c2cn(-c3c(C)cccc3O)nn2)c1 | 104 µM | 98.4 |  |
| Cc1ccc(O)c(-n2cc(C(=O)c3ccc(C(C)C)cc3)nn2)c1 | > 100 µmol | > 100 |  |
| Cc1cc(C)cc(C(=O)c2cn(-c3ccc([N+](=O)[O-])cc3O)nn2)c1 | 89.1 µmol | 70.5 |  |
| Cc1cccc(O)c1-n1cc(C(=O)c2ccccc2)nn1 | 8.1 µmol | 8 |  |
| CC(C)c1ccc(C(=O)c2cn(-c3cc(Cl)ccc3O)nn2)cc1 | 64.1 µmol | 41.6 |  |
| Cc1cc(C)cc(C(=O)c2cn(-c3cc(C)ccc3O)nn2)c1 | > 100 µmol | > 100 |  |
| O=C(c1cc(C(F)(F)F)cc(C(F)(F)F)c1)c1cn(-c2cc(Cl)ccc2O)nn1 | 11.99 µmol | 3.15 | inhibition [3]: Active; inhibition [4]: Active; inhibition [5]: Active; Activity (U-87 MG): Active; Activity (A2780 [6]): Active; Activity (T47D): Active; Activity (A2780 [7]): Active; half-life [8]: 1.98 h; microsomal CLint [9]: 19.4 µL/min/mg; half-life [10]: 3.22 h; clearance [11]: 15.5 mL/min/kg; bioavailability [12]: 85.1% |
| Cc1cc(C)cc(C(=O)NC(=S)Nc2cc([N+](=O)[O-])ccc2O)c1 |  |  | half-life [8]: 0.03 h; microsomal CLint [9]: 1260 µL/min/mg |
